From PubChem BioAssay AID488973 (NMMLSC, 2010)
Calls of active or inactive are those of the source.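 The calls were made as follows: active = toxic dose over ten times the dose restoring drug killing, with toxic dose under 15 µM; inactive = the rest.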

System: Jurkat/DNR viability with daunorubicin, trypan blue, 7 d
Assay: chemoreversal in ABCB1 cells, dose response, ABC transporter inhibitor project, paired ABCG2 counter-screen, SAR hit validation (AID 488973)
Conditions: for CC50: measured here: toxicity without chemotherapeutic (TD50)
In short: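 assay system = ABCB1-expressing drug-resistant Jurkat/DNR cells | input = 100,000 cells per mL | probe or stimulus = fixed daunorubicin | dosing = test compound dose series from 0.1 to 100 µM | schedule = 7-day exposure of cells to test compound | signal = trypan blue cell counts | evaluation = chemo-reversal 50% concentration (CR50) set against 50% toxic dose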

| SMILES | EC50 | CC50 [µM] |
| --- | --- | --- |
| COc1cccc(C(=O)N2CCN(c3cc(-c4ccccc4)nc4cc(-c5cccc(Cl)c5)nn34)CC2)c1 | 0.35 µM | > 100 |
| Cc1cc(N2CCN(C(=O)c3ccco3)CC2)n2nc(-c3ccc(F)cc3)cc2n1 | 5.33 µM (inactive) | 4.2 |
| Cc1cc(N2CCN(C(=O)c3ccco3)CC2)n2nc(-c3ccccc3)nc2n1 | 4.92 µM (inactive) | 11.8 |
| Cc1nc2cc(-c3ccc(F)cc3)nn2c(N2CCN(C(=O)c3ccco3)CC2)c1C | 1.82 µM (inactive) | 5.33 |
| COc1ccc(-c2cc3nc(C)c(C)c(N4CCN(C(C)=O)CC4)n3n2)cc1 | 6 µM | 105 |
| O=C(Cc1ccccc1)N1CCN(c2cc(-c3ccccc3)nc3cc(-c4cccc(Cl)c4)nn23)CC1 | 0.51 µM | 17.8 |
| O=C(c1cccnc1)N1CCN(c2cc(-c3ccccc3)nc3cc(-c4cccc(Cl)c4)nn23)CC1 | 0.17 µM (inactive) | 4.72 |
| O=C(c1ccco1)N1CCN(c2cc(-c3ccccc3)nc3cc(-c4cccc(F)c4)nn23)CC1 | 0.58 µM (inactive) | 2.16 |
| Cc1nc2cc(-c3cccc(Cl)c3)nn2c(N2CCN(C(=O)c3ccoc3)CC2)c1C | 0.51 µM (inactive) | 5.33 |
| O=C(c1ccoc1)N1CCN(c2cc(-c3ccncc3)nc3cc(-c4cccc(Cl)c4)nn23)CC1 | 0.6 µM (inactive) | 13.5 |
| COc1cccc(-c2cc3nc(-c4ccco4)cc(N4CCN(C(=O)c5ccoc5)CC4)n3n2)c1 | 0.47 µM (inactive) | 5.52 |
| COc1ccc(-c2cc3nc(-c4ccccc4)cc(N4CCN(C(=O)c5ccsc5)CC4)n3n2)cc1 | 0.14 µM (inactive) | 4.9 |
| O=C(c1ccco1)N1CCN(c2cc(-c3ccccc3)nc3cc(-c4cccc(Cl)c4)nn23)CC1 | 0.7 µM (inactive) | 3.18 |
| O=C(c1ccco1)N1CCN(c2cc(Cc3ccccc3)nc3cc(-c4cccc(Cl)c4)nn23)CC1 | 1.41 µM (inactive) | 8.47 |
| COc1ccc(-c2cc3nc(-c4ccccc4)cc(N4CCN(C(=O)c5ccccc5)CC4)n3n2)cc1 | 0.19 µM | 16.9 |
| O=C(c1ccncc1)N1CCN(c2cc(-c3ccccc3)nc3cc(-c4cccc(Cl)c4)nn23)CC1 | 0.25 µM (inactive) | 10.9 |
| O=C(c1ccoc1)N1CCN(c2cc(-c3cccnc3)nc3cc(-c4cccc(Cl)c4)nn23)CC1 | 0.2 µM (inactive) | 5.33 |
| COc1ccccc1-c1cc2nc(-c3ccccc3)cc(N3CCN(C(=O)c4ccoc4)CC3)n2n1 | 0.45 µM (inactive) | 4.37 |
| Cc1nc2cc(-c3ccc4c(c3)OCO4)nn2c(N2CCN(C(=O)c3ccoc3)CC2)c1C | 0.13 µM | > 100 |

| SMILES | EC50 | CC50 [µM] |
| --- | --- | --- |
| COc1ccc(-c2cc3nc(C)c(C)c(N4CCN(C(=O)c5ccco5)CC4)n3n2)cc1 | 0.53 µM | > 100 |
| COc1ccc(-c2[nH]nc3nc(N4CCN(C(=O)c5ccoc5)CC4)cc(C(F)(F)F)c23)cc1 | 0.33 µM (inactive) | 0.455 |
| CC(=O)N1CCN(c2c(C)c(C)nc3cc(-c4cccc(F)c4)nn23)CC1 | 19.8 µM (inactive) | > 100 |
| COc1cc(OC)cc(-c2cc3nc(C)c(C)c(N4CCN(C(=O)c5ccoc5)CC4)n3n2)c1 | 0.1 µM (inactive) | 9.52 |
| Cc1cc(N2CCN(C(=O)c3ccco3)CC2)n2nc(C)c(-c3ccccc3)c2n1 | 3.58 µM (inactive) | 3.31 |
| O=C(c1ccoc1)N1CCN(c2cc(-c3ccccc3)nc3cc(-c4ccncc4)nn23)CC1 | 1.52 µM (inactive) | 9.52 |
| COc1ccc(-c2cc3nc(-c4ccccc4)cc(N4CCN(C(=O)c5ccoc5)CC4)n3n2)cc1 | 0.23 µM (inactive) | 5.54 |
| O=C(c1ccoc1)N1CCN(c2cc(-c3ccco3)nc3cc(-c4ccccc4)nn23)CC1 | 0.55 µM (inactive) | 5.52 |
| COc1cccc(-c2cc(N3CCN(C(=O)c4ccoc4)CC3)n3nc(-c4cccc(OC)c4)cc3n2)c1 | 0.03 µM (inactive) | 7.93 |
| O=C(C1CCCO1)N1CCN(c2c3c(nc4cc(-c5cccc(F)c5)nn24)CCCC3)CC1 (centres undefined) | 3.58 µM (inactive) | 12.3 |
| Cc1nc2ncnn2c(N2CCN(C(=O)c3ccco3)CC2)c1Cc1ccccc1 | 12.3 µM (inactive) | > 100 |
| O=C(c1ccco1)N1CCN(c2c3c(nc4cc(-c5cccc(F)c5)nn24)CCCC3)CC1 | 2.94 µM (inactive) | 5.32 |
| Cc1nc2cc(-c3cccc(Cl)c3)nn2c(N2CCN(C(=O)c3ccsc3)CC2)c1C | 1.13 µM (inactive) | 10.1 |
| Cc1nc2cc(-c3cccc(Cl)c3)nn2c(N2CCN(C(=O)c3ccco3)CC2)c1C | 1.58 µM | > 100 |
| O=C(c1ccoc1)N1CCN(c2cc(-c3ccco3)nc3cc(-c4cccc(Cl)c4)nn23)CC1 | 0.53 µM (inactive) | 8.53 |
| Cc1ccc(-c2cc3nc(-c4ccccc4)cc(N4CCN(C(=O)c5ccoc5)CC4)n3n2)cc1 | 0.29 µM (inactive) | 5.77 |
| COc1cccc(-c2cc3nc(C)c(C)c(N4CCN(Cc5ccco5)CC4)n3n2)c1 | 0.02 µM | > 100 |
| COc1cccc(-c2cc3nc(C)c(C)c(N4CCN(C(=O)c5ccoc5)CC4)n3n2)c1 | 0.82 µM | > 100 |
